Assay results published in PMC9476207 (ACS Omega, 2022).

Columns and labels:
Assay in all cases: NCI-60 single-dose antiproliferative screen
Type in all cases: cell-based
MOLT-4 = settings: Homo sapiens, MOLT-4, 48 h, read-out: growth percent
Method in brief: (§1)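 NCI-60 protocol. Lines were grown in RPMI 1640 with 5% FBS and 2 mM L-glutamine, plated and incubated 24 h at 37 °C; time-zero plates were TCA-fixed. The test compound was dissolved in DMSO, diluted in medium with 50 μg/mL gentamicin and given once at a final 10^-5 M (DMSO control) for 48 h. Cells were fixed with cold TCA (1 h, 4 °C) and stained with 0.4% SRB in 1% acetic acid for 10 min. Dye was dissolved in 10 mM Trizma base and read at 515 nm. Growth percent was calculated from time-zero, test and control ODs.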

SK-MEL-5 = settings: Homo sapiens, SK-MEL-5, 48 h, read-out: growth percent
Method in brief: (§2)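 Cells grown in RPMI 1640 with 5% FBS and 2 mM L-glutamine, plated and held 24 h at 37 °C; time-zero plates TCA-fixed. DMSO stocks were diluted in gentamicin-containing medium to a final 10^-5 M, with a DMSO-only control. Exposure 48 h, 5% CO2. Adherent cells TCA-fixed 1 h at 4 °C, stained with 0.4% SRB, solubilised in 10 mM Trizma base, read at 515 nm. Growth percent derived from ODtzero, ODtest and ODctrl.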

T-47D = settings: Homo sapiens, T47D, 48 h, read-out: growth percent
Method in brief: as §2

HOP-92 = settings: Homo sapiens, HOP-92, 48 h, read-out: growth percent
Method in brief: as §1

KM12 = settings: Homo sapiens, KM12, 48 h, read-out: growth percent
Method in brief: as §1

NCI-H460 = settings: Homo sapiens, NCI-H460, 48 h, read-out: growth percent
Method in brief: as §1

UO-31 = settings: Homo sapiens, UO-31, 48 h, read-out: growth percent
Method in brief: as §2

SF-539 = settings: Homo sapiens, SF-539, 48 h, read-out: growth percent
Method in brief: as §2

HS 578T = settings: Homo sapiens, 48 h, read-out: growth percent
Method in brief: as §1

M14 = settings: Homo sapiens, M14, 48 h, read-out: growth percent
Method in brief: as §1

U251 = settings: Homo sapiens, U-251, 48 h, read-out: growth percent
Method in brief: as §2

OVCAR-4 = settings: Homo sapiens, OVCAR-4, 48 h, read-out: growth percent
Method in brief: as §1

UACC-257 = settings: Homo sapiens, UACC-257, 48 h, read-out: growth percent
Method in brief: as §2

SN12C = settings: Homo sapiens, 48 h, read-out: growth percent
Method in brief: as §2

EKVX = settings: Homo sapiens, 48 h, read-out: growth percent
Method in brief: as §1

TK-10 = settings: Homo sapiens, TK-10, 48 h, read-out: growth percent
Method in brief: as §2

SR = settings: Homo sapiens, 48 h, read-out: growth percent
Method in brief: as §2

MDA-MB-435 = settings: Homo sapiens, MDA-MB-435, 48 h, read-out: growth percent
Method in brief: as §1

MDA-MB-231 ATCC = settings: Homo sapiens, MDA-MB-231, 48 h, read-out: growth percent
Method in brief: as §1

COLO205 = settings: Homo sapiens, COLO 205, 48 h, read-out: growth percent
Method in brief: as §1

SW-620 = settings: Homo sapiens, SW-620, 48 h, read-out: growth percent
Method in brief: as §2

K-562 = settings: Homo sapiens, K562, 48 h, read-out: growth percent
Method in brief: as §1

SK-OV-3 = settings: Homo sapiens, SK-OV-3, 48 h, read-out: growth percent
Method in brief: as §2

OVCAR-8 = settings: Homo sapiens, OVCAR-8, 48 h, read-out: growth percent
Method in brief: as §1

BT-549 = settings: Homo sapiens, BT-549, 48 h, read-out: growth percent
Method in brief: as §1

SNB-75 = settings: Homo sapiens, SNB-75, 48 h, read-out: growth percent
Method in brief: as §2

MALME-3M = settings: Homo sapiens, 48 h, read-out: growth percent
Method in brief: as §1

SF-268 = settings: Homo sapiens, SF-268, 48 h, read-out: growth percent
Method in brief: as §1

MDA-MB-468 = settings: Homo sapiens, MDA-MB-468, 48 h, read-out: growth percent
Method in brief: as §1

SK-MEL-28 = settings: Homo sapiens, SK-MEL-28, 48 h, read-out: growth percent
Method in brief: as §2

SK-MEL-2 = settings: Homo sapiens, SK-MEL-2, 48 h, read-out: growth percent
Method in brief: as §2

A549/ATCC = settings: Homo sapiens, A549, 48 h, read-out: growth percent
Method in brief: as §1

SNB-19 = settings: Homo sapiens, SNB-19, 48 h, read-out: growth percent
Method in brief: as §2

OVCAR-5 = settings: Homo sapiens, OVCAR-5, 48 h, read-out: growth percent
Method in brief: as §1

HCT-15 = settings: Homo sapiens, HCT-15, 48 h, read-out: growth percent
Method in brief: as §1

CCRF-CEM = settings: Homo sapiens, 48 h, read-out: growth percent
Method in brief: as §1

Compound	activity at 10 µM (MOLT-4)	activity at 10 µM (SK-MEL-5)	activity at 10 µM (T-47D)	activity at 10 µM (HOP-92)	activity at 10 µM (KM12)	activity at 10 µM (NCI-H460)	activity at 10 µM (UO-31)	activity at 10 µM (SF-539)	activity at 10 µM (HS 578T)	activity at 10 µM (M14)	activity at 10 µM (U251)	activity at 10 µM (OVCAR-4)	activity at 10 µM (UACC-257)	activity at 10 µM (SN12C)	activity at 10 µM (EKVX)	activity at 10 µM (TK-10)	activity at 10 µM (SR)	activity at 10 µM (MDA-MB-435)	activity at 10 µM (MDA-MB-231 ATCC)	activity at 10 µM (COLO205)	other results
COc1cc(CNC(=O)CCCC/C=C/C(C)C)ccc1OCc1cn(-c2ccccc2F)nn1 [14i, (E)-N-(4-((1-(2-Fluorophenyl)-1H-1,2,3-triazol-4-yl)methoxy)-3-methoxybenzyl)-8-methylnon-6-enamide]	90.9%	91.5%	83.1%	78.7%	98.9%	104%	77.1%	105%	87.7%	96.8%	93.1%	84.2%	95%	92.7%	79.1%	111%	81.5%	101%	78.7%	116%	activity at 10 µM (SW-620): 98.1%; activity at 10 µM (K-562): 82.3%; activity at 10 µM (SK-OV-3): 97.8%; activity at 10 µM (OVCAR-8): 94.5%; activity at 10 µM (BT-549): 89.2%; activity at 10 µM (SNB-75): 88.1%; activity at 10 µM (MALME-3M): 108%; activity at 10 µM (SF-268): 95%; activity at 10 µM (MDA-MB-468): 92.8%; activity at 10 µM (SK-MEL-28): 107%; activity at 10 µM (SK-MEL-2): 106%; activity at 10 µM (A549/ATCC): 91.3%; activity at 10 µM (SNB-19): 84.8%; activity at 10 µM (OVCAR-5): 103%; activity at 10 µM (HCT-15): 96%; activity at 10 µM (CCRF-CEM): 88.6%
COc1cc(CNC(=O)CCCC/C=C/C(C)C)ccc1OCc1cn(-c2ccc(C#N)cc2)nn1 [14j, (E)-N-(4-((1-(4-Cyanophenyl)-1H-1,2,3-triazol-4-yl)methoxy)-3-methoxybenzyl)-8-methylnon-6-enamide]	88.4%	87%	76.8%	80.5%	91.5%	93%	112%	94.5%	95%	95.3%	91.2%	94.9%	94.3%	98.3%	90.8%	91.8%	76.3%	108%	90.8%	117%	activity at 10 µM (SW-620): 98%; activity at 10 µM (K-562): 75.4%; activity at 10 µM (SK-OV-3): 88.2%; activity at 10 µM (OVCAR-8): 63.3%; activity at 10 µM (BT-549): 91.2%; activity at 10 µM (SNB-75): 94.2%; activity at 10 µM (MALME-3M): 102%; activity at 10 µM (SF-268): 90.9%; activity at 10 µM (MDA-MB-468): 74.9%; activity at 10 µM (SK-MEL-28): 105%; activity at 10 µM (SK-MEL-2): 98.4%; activity at 10 µM (A549/ATCC): 84.8%; activity at 10 µM (SNB-19): 81.9%; activity at 10 µM (OVCAR-5): 95.3%; activity at 10 µM (HCT-15): 83.5%; activity at 10 µM (CCRF-CEM): 86.2%
COc1cc(CNC(=O)CCCC/C=C/C(C)C)ccc1OCc1cn(-c2ccc(Br)cc2)nn1 [14k, (E)-N-(4-((1-(4-Bromophenyl)-1H-1,2,3-triazol-4-yl)methoxy)-3-methoxybenzyl)-8-methylnon-6-enamide]	77.5%	72%	68.4%	68.8%	94.3%	72.1%	67.9%	92.4%	90.5%	90.2%	75.5%	89.2%	90.5%	83%	72.7%	118%	67.2%	107%	71.3%	103%	activity at 10 µM (SW-620): 94.7%; activity at 10 µM (K-562): 59.2%; activity at 10 µM (SK-OV-3): 74.8%; activity at 10 µM (OVCAR-8): 79.6%; activity at 10 µM (BT-549): 88.1%; activity at 10 µM (SNB-75): 90.9%; activity at 10 µM (MALME-3M): 103%; activity at 10 µM (SF-268): 78.9%; activity at 10 µM (MDA-MB-468): 68.2%; activity at 10 µM (SK-MEL-28): 100%; activity at 10 µM (SK-MEL-2): 95.2%; activity at 10 µM (A549/ATCC): 88.5%; activity at 10 µM (SNB-19): 80.9%; activity at 10 µM (OVCAR-5): 116%; activity at 10 µM (HCT-15): 94%; activity at 10 µM (CCRF-CEM): 94.2%
COc1cc(CNC(=O)CCCC/C=C/C(C)C)ccc1OCc1cn(-c2ccccc2OC)nn1 [14l, (E)-N-(3-Methoxy-4-((1-(2-methoxyphenyl)-1H-1,2,3-triazol-4-yl)methoxy)benzyl)-8-methylnon-6-enamide]	79.7%	83.9%	92.2%	72.1%	98.2%	104%	105%	106%	83%	96.7%	90.2%	100%	85.2%	98%	89.4%	90.2%	77.4%	110%	95.8%	117%	activity at 10 µM (SW-620): 97%; activity at 10 µM (K-562): 76.1%; activity at 10 µM (SK-OV-3): 99.8%; activity at 10 µM (OVCAR-8): 82.2%; activity at 10 µM (BT-549): 93.1%; activity at 10 µM (SNB-75): 103%; activity at 10 µM (MALME-3M): 106%; activity at 10 µM (SF-268): 92.6%; activity at 10 µM (MDA-MB-468): 75.5%; activity at 10 µM (SK-MEL-28): 116%; activity at 10 µM (SK-MEL-2): 89.8%; activity at 10 µM (A549/ATCC): 86%; activity at 10 µM (SNB-19): 91.6%; activity at 10 µM (OVCAR-5): 113%; activity at 10 µM (HCT-15): 106%; activity at 10 µM (CCRF-CEM): 83.7%
